APJ antag: antagonists of human APJ apelin receptor. CHO-K1 APJ beta-arrestin complementation, luminescence. AID 2521. inhibition, % at 20 µM. P35414. hit rate 0.32% among 330,000;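 active means inhibition above about 40% at 20 µM, limit read from the data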;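 further: cells challenged with 10 nM apelin-13 agonist together with compound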
EBI2 antag: EBI2 (human) antagonism | hit rate 0.81% among 360,000 | inhibition, % at 5 µM | EBI2 beta-arrestin recruitment, luminescence, 7a,25-OHC stimulated; in the data active means inhibition above about 38%;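 further: enzyme fragment complementation signal reports receptor beta-arrestin coupling in cells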
APJ ag: APJ receptor agonism. hit rate 0.11% among 330,000. activation, % at 20 µM. CHO-K1 APJ PathHunter beta-arrestin, luminescence; 0% DMSO wells, 100% apelin;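 active means activation more than six SD over the plate average, tested at 20 µM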
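assay system = CHO-K1 APJ beta-arrestin complementation cell line | input = cell density 1000 per well | dosing = compound 20 µM once, DMSO 1% | timing = compound 90 min 25 °C, reagent 1 h | measured by = luminescence from split beta-galactosidase complementation, Galacton Star/Emerald II substrate | read-out basis = APJ agonist activity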
CCR6 antag: blocks CCL20-driven beta-arrestin recruitment at human CCR6. CHO-K1 CCR6 PathHunter beta-arrestin, luminescence, CCL20-stimulated. AID 493098. inhibition, % at 20 µM. hit rate 0.49% among 340,000. P51684;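 active means compounds whose inhibition of the agonist-driven luminescence signal at 20 µM reaches about 50%, limit read from the data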;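 further: cells stimulated with CCL20 at 14 nM final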
Target sequence (P51684 whole entry, looked up): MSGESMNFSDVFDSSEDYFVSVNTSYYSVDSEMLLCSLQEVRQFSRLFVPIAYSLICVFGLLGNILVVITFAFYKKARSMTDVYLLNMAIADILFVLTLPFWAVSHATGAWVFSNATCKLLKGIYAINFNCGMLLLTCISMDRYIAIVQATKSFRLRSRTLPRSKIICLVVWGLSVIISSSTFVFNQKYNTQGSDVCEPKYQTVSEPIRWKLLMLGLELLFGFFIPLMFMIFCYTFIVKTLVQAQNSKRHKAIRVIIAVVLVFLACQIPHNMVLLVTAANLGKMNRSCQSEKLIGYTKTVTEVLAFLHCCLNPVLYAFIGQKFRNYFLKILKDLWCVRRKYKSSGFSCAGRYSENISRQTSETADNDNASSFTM
CXCR6 block: inhibitors of human CXCR6 receptor. O00574. CHO-K1 PathHunter CXCR6 beta-arrestin, luminescence. inhibition, % at 20 µM. hit rate 0.36% among 360,000. AID 602244; in the data active means inhibition above about 34%, passing the limit was not always enough;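 further: antagonist mode with CXCL16 agonist at 10 nM final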
Target sequence (O00574 whole entry, looked up): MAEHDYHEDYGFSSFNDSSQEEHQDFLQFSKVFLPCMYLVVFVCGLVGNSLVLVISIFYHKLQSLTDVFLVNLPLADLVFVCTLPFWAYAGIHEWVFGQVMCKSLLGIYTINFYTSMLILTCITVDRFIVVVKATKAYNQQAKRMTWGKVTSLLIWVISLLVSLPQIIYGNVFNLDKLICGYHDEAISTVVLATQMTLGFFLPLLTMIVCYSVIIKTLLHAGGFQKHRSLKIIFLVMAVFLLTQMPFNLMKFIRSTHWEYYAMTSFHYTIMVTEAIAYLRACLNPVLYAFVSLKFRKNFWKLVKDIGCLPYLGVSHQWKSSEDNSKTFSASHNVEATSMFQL
APJ antag confirm: APJ receptor antagonism confirmation; shares compounds with APJ antag; APJ beta-arrestin recruitment, luminescence, antagonist mode; inhibition, % at 20 µM; hit rate 66% among 950; in the data active means inhibition above about 50%
CXCR6 confirm: confirmation of human CXCR6 receptor antagonists | shares compounds with CXCR6 block | CHO-K1 CXCR6 PathHunter beta-arrestin, luminescence | inhibition, % at 20 µM | hit rate 65% among 700;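 active means mean inhibition over four retests above 40%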;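 further: receptor stimulated with 10 nM CXCL16 agonist; beta-galactosidase fragment complementation upon beta-arrestin recruitment to receptor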
EBI2 antag conf: confirmation of human EBI2 receptor antagonists. shares compounds with EBI2 antag. EBI2 beta-arrestin luminescence, 7a,25-OHC antagonism. inhibition, % at 5 µM. hit rate 29% among 2,400. AID 651997;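 active means inhibition of at least 50%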
EBI2 ag: activates EBI2, counter-screen for EBI2 antagonists; 2,400 tested, under 10 active; activation, % at 5 µM; shares compounds with EBI2 antag; EBI2-expressing cells, agonist mode, luminescence, 60 min; 0% vehicle, 100% 7α,25-dihydroxycholesterol control;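 active means activation of at least 50%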
bGal cs: inhibits E. coli beta-galactosidase, counter-screen for EBI2 antagonists; inhibition, % at 5 µM; hit rate 1% among 2,400; shares compounds with EBI2 antag; purified beta-galactosidase, luminescent Galacton Star, 15 min;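 active means replicate-average signal at least 3 plate SD below neutral wells, shown as high inhibition, flagging enzyme-inhibiting false positives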;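 further: higher means stronger loss of beta-gal luminescence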
Hits are given with their value; - = inactive; . = not tested or not shown. Sampled rows, rich in hits. Any-hit rate of the full collection: about 1.5%.

SMILES	APJ antag	EBI2 antag	APJ ag	CCR6 antag	CXCR6 block	APJ antag confirm	CXCR6 confirm	others
C/C(=N\NC(=O)COc1ccc(C(C)(C)C)cc1)c1ccc(-n2ccnc2)cc1	-	-	-	-	73	.	-
Nc1cccc2c1C(=O)N(C(=O)/C=C/c1ccc(F)cc1)C2=O	-	-	-	60.9	48.3	.	-
C/C(=N\NC(=O)c1cccc(Br)c1)c1ccccn1	66.6	67.1	-	65.3	-	59.3	.	EBI2 antag conf=81.8;EBI2 ag=-;bGal cs=-
NS(=O)(=O)c1ccc(N/N=C/c2cn(-c3ccccc3)nc2-c2cccs2)c([N+](=O)[O-])c1	-	-	-	-	-	.	.
Cc1ccc(NC(=S)NNc2ccc(C(=O)O)cc2[N+](=O)[O-])cc1C	42.0	-	-	-	40.9	-	42.2
N#CC(C#N)=C1C=CC=CN1/C(=C\c1ccco1)C(=O)c1ccccc1	.	78	.	100	98	.	105
Cc1ccc(OCCN2C(=O)c3ccccc3C2=O)c([N+](=O)[O-])c1	47.9	61.6	-	-	52.8	66.2	58.3	EBI2 antag conf=51.7;EBI2 ag=-;bGal cs=-
O=C1C(Cc2ccccc2)Nc2ncnc(N3CCN(c4ccccc4)CC3)c2N1Cc1ccc(Cl)cc1 (stereo unspecified)	65.4	64.6	-	77.6	67.9	103.9	69.8	EBI2 antag conf=70.6;EBI2 ag=-;bGal cs=39.4
CC(C)C[C@@H]1COc2cc(N3CCC[C@H]3CO)ccc2S(=O)(=O)N1	.	-	.	.	-	.	.
CN(C)CCCN(C(=O)c1ccc(S(=O)(=O)N2CCc3ccccc32)cc1)c1nc2ccc(F)cc2s1	-	-	-	-	-	.	.
COC(=O)c1ccc(CCc2cc(O)ccc2O)cc1	.	-	.	-	-	.	.
Cc1cc(C)n(C(C[N+](=O)[O-])c2ccc(Cl)cc2)n1 (stereo unspecified)	-	-	-	-	44	.	-
COc1cccc(NC(=O)N(C)C[C@@H]2OCc3cnnn3CCCC(=O)N([C@H](C)CO)C[C@@H]2C)c1	.	-	.	.	-	.	.
Oc1cccc2ccc(/C=C/c3cccs3)nc12	52.7	40.2	-	72.4	50.2	51.3	51.2
N#Cc1c([N+](=O)[O-])cc([N+](=O)[O-])cc1S(=O)(=O)Cc1ccccc1	63.8	-	-	105.9	94.6	60.9	86.9
COc1ccc(NC(=O)c2cc(C3CCCCN3S(=O)(=O)c3c(C)noc3C)on2)c(C)c1 (stereo unspecified)	.	-	.	.	-	.	.
Cc1ccsc1/C=C/c1ccc2cccc(O)c2n1	45.6	-	-	74.3	59.5	-	66.4
COCCN(C(=S)Nc1cccc(C)c1)C(C)c1cccnc1 (stereo unspecified)	-	-	-	-	-	.	.
Cc1ccc(NC(=S)NNC(=O)Nc2ccccc2)cc1	44	-	-	.	53	.	-
C[C@H]1CN([C@@H](C)CO)C(=O)CCCn2nncc2CO[C@@H]1CN(C)Cc1ccccc1C(F)(F)F	.	-	.	.	39.3	.	-
O=C(c1ccco1)N1CCN(S(=O)(=O)/C=C/c2ccccc2)CC1	-	-	-	-	-	.	.
Cc1ccc(NC(=S)NNC(=S)Nc2ccc(C)cc2)cc1	.	-	.	-	-	.	.
O=C(Nc1ccccc1Oc1ccccc1)[C@@H]1O[C@H](CO)[C@H](O)[C@H](O)[C@H]1O	.	-	.	.	57.2	.	70.9
COC(=O)c1scc(C)c1N/N=C(\C)c1cc(F)c(Cl)cc1F	-	-	-	-	-	.	.
CCOc1cc2[nH]c(=S)n(CCCN(CC)CC)c(=O)c2cc1OCC	-	-	-	-	-	.	.
SMILES	APJ antag	EBI2 antag	APJ ag	CCR6 antag	CXCR6 block	APJ antag confirm	CXCR6 confirm	others
COc1cc(/C=C(\C#N)c2nc(-c3cc4ccccc4oc3=O)cs2)ccc1O	53.3	-	-	60.2	49.3	76.1	49.3
Cc1[nH]n2c(=O)cc(-c3ccc([N+](=O)[O-])cc3)nc2c1-c1ccccc1	-	-	-	.	58.7	.	52.2
O=C(c1ccco1)N1CCN(S(=O)(=O)c2cccs2)CC1	-	-	-	-	-	.	.
COc1ccc(CN2C(=O)C(Cc3ccccc3)Nc3ncnc(N4CCN(c5ccccc5)CC4)c32)cc1 (stereo unspecified)	52.9	44.1	-	80.1	70.4	110.0	68.2	EBI2 antag conf=-;EBI2 ag=-;bGal cs=32.5
O=C(c1ccc(Br)s1)N1CCN(c2ncccn2)CC1	-	-	-	-	41.4	.	-
O=C(c1ccccc1F)N1CCN(c2ccc([N+](=O)[O-])cc2-n2cccc2)CC1	-	-	-	-	-	.	.
CCC(=O)OCCNc1cc(Sc2nc3ccccc3s2)c2nonc2c1[N+](=O)[O-]	68.1	-	-	109.0	89.3	85.8	100.9
CCCCn1nnnc1C1(C)CCC(=O)N1Cc1cccnc1 (stereo unspecified)	.	-	.	.	-	.	.
O=C(O)c1cncc(C#CCC2CCCCC2)c1	-	-	-	-	-	.	.
Cc1ccc(C(=O)Nc2nc(C(N)Cc3ccc(C(F)(F)F)cc3)cs2)cc1 (stereo unspecified)	.	-	.	.	-	.	.
CCCSc1cc(NCCOC(=O)CCC)c([N+](=O)[O-])c2nonc12	41.6	-	-	83.6	62.0	74.6	71.9
O=C(NCc1ccncc1)C1CCN(S(=O)(=O)c2ccc(F)cc2)CC1	-	-	-	-	-	.	.
COc1ccc(C(=O)Nc2cccc(OC)c2)cc1	-	-	-	-	-	.	.
C/C(=N\NC(=O)Cn1c(-c2ccccn2)nc2ccccc21)c1ccccc1	46.6	-	-	60.3	45.5	71.6	47.2
COc1ccccc1CNS(=O)(=O)CCNCCc1ccccc1	.	-	.	-	-	.	.
C/C(=N/NC(=O)c1ccc(C(C)(C)C)cc1)c1ccccn1	69.1	74.3	-	93.8	77.4	88.2	82.2	EBI2 antag conf=87.0;EBI2 ag=-;bGal cs=-
COc1ccccc1OC(C)C(=O)Nc1ccccc1C(=O)NCc1cccnc1 (stereo unspecified)	-	-	-	-	-	.	.
CCc1ccc(OCC(=O)Nc2ccncc2)cc1	-	-	-	-	-	.	.
CC(C)C[C@H]1CN(CCCC[C@H]2CNC(=O)C(=O)N2CCC2CCCCC2)C(=O)C(=O)N1CCc1ccccc1	.	-	.	.	-	.	.
Cc1nc2c(OCCC3CCCCC3)cccn2c1N(C)C(=O)CCC1CCCC1	.	-	.	.	-	.	.
Cc1ccc(-n2c(SCC(=O)NC3CCS(=O)(=O)C3)nc3ccccc3c2=O)cc1C (stereo unspecified)	-	-	-	-	-	.	.
N#CC(C#N)=C1C=CC=CN1/C(=C\c1ccco1)C(=O)c1ccc(-c2ccccc2)cc1	.	-	.	82.8	44.0	.	50.6
CCc1ccc(C(=O)NNc2ccc(C)c(Cl)c2)cc1	52.7	46.2	-	-	-	80.5	.	EBI2 antag conf=-;EBI2 ag=-;bGal cs=-
